Compound activity: PubChem BioAssay, several laboratories
Hits are enriched below; roughly 9.8% of the tested compounds scored in any of these assays.
m-calpain inh: inhibitors of pig calpain II, primary screen, biochemical, fluorogenic peptide substrate, 1536-well; 0.37% of 220,000 active; purified calpain II, 30 min; AID 1236, 2008; inhibition, % at 16 µM;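 active means inhibition above about 50%, limit read from the data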
PMI act: activators of human PMI, primary screen, biochemical, fluorescence intensity, near-Km mannose 6-phosphate. Mannose-6-phosphate isomerase (Homo sapiens), P34949. activation factor at 20 µM. purified human PMI, coupled resazurin fluorescence, 20 min; hits give high values; 1 = vehicle control, 0 substrate-free wells. 0.005% of 190,000 active;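 active means activation factor of 2 or more at 20 µM, relative to plate controls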
WT yeast gro inh: growth inhibition of WT strain, primary screen, mitochondrial fusion inhibitor project, WT and mutant strains, chemical genetic. AID 1362, 2008. 2.1% of 190,000 active. mitochondrial fusion phenotypic screen. inhibition, % at 10 µM; in the data active means inhibition above about 58%; tested in S. cerevisiae
Rad51 HR inh: human RAD51 strand exchange inhibitors, primary screen, biochemical, fluorescence. DNA repair protein RAD51 homolog 1 (Homo sapiens), Q06609. hRad51 DNA strand exchange, fluorescence dequenching. inhibition, % at 10 µM. 0.085% of 200,000 active;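 active means inhibition above 40% at the single screening dose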;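 further: 0% = DMSO control wells and 100% = blanks with heterologous ssDNA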
Target sequence (Q06609 whole entry, looked up): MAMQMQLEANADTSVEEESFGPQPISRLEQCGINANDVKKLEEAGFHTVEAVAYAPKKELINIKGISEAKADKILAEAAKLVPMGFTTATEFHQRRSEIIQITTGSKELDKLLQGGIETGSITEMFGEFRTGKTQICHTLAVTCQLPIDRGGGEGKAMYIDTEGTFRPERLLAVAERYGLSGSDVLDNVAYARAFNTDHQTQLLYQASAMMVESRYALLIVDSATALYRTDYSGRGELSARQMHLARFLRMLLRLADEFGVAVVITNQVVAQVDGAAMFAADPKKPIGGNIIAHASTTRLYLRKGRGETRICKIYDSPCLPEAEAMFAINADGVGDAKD
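Test system: preformed human Rad51 ssDNA filaments; also added: Donor/quencher-labelled 47-bp dsDNA substrate; doses: 10 µM final, single point; times: 37 °C 15-min filament assembly, 30-min compound preincubation, 15-min exchange; detection: FRET fluorescence dequenching, excitation 485 nm, emission 520 nm; read-out basis: Fluorescence-based percent inhibition, control- and blank-normalised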
L major viab: Leishmania major promastigote growth inhibition, primary screen; Leishmania major promastigotes, resazurin fluorescence viability; inhibition, % at 10 µM; 9% of 200,000 active; in the data active means inhibition above about 50%;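 further: promastigotes grown with compound for 44 hours at 28 °C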
PMI act hi M6P: human PMI activators, high substrate, primary screen, biochemical, fluorescence intensity, near-saturating mannose 6-phosphate; Mannose-6-phosphate isomerase (Homo sapiens), P34949; coupled PMI enzyme assay, resazurin fluorescence, 20 min; hits give high values; 1 = untreated enzyme, 0 = substrate-free blank; activation factor at 20 µM; 0.34% of 190,000 active; AID 1216, 2008;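 active means activation factor of 2 or more at 20 µM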
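Material: human phosphomannose isomerase with PGI, G6PDH, diaphorase coupling enzymes. Quantity: 15 ng/mL PMI. Medium: HEPES pH 7.4 buffer with MgCl2 and Tween-20. Reagent: Near-saturating mannose-6-phosphate, 1.0 mM. Compound: 20 µM single dose. Times: enzyme reaction with compound 20 min at room temperature. Detection: resorufin fluorescence at Ex 544/Em 590 nm.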
The depositor's hits bear a star; / = no result given.

SMILES | m-calpain inh | PMI act | WT yeast gro inh | Rad51 HR inh | L major viab | PMI act hi M6P
Cc1csc(NC(=O)c2cc3c(C)nn(Cc4ccccc4Cl)c3s2)n1 | -12 | 0.9 | 33 | -9 | 96* | 0.9
COc1ccc(/C=N/NC(=O)c2nc(-c3ccccc3)cc(-c3ccccc3)n2)cc1O | -22 | 0.8 | 36 | 19 | 99* | 0.9
Cc1cc(N2CCN(c3ccccc3)CC2)n2cc(-c3ccccc3)nc2n1 | -91 | 0.9 | 29 | 4 | 10 | 0.9
CCCOc1ccc(C(=O)N2CCCc3ccccc32)cc1 | 23 | 0.8 | 9 | 6 | 8 | 0.8
CCCCCOc1ccc(CSCCNC(=S)Nc2ccccc2)cc1 | 22 | 0.8 | 68* | 8 | 53* | 0.8
COc1ccc(Cl)cc1C(=O)NCC(C)C | -11 | 1.1 | -2 | 2 | -2 | 1
CCSc1nnc(NC(=O)Nc2cccc(C)c2)s1 | -9 | / | / | -7 | / | /
Fc1ccc(CN2CCN3CCCC3C2C2CCCCC2)cc1F (centres undefined) | -18 | 0.9 | 20 | 4 | 99* | 1
Cn1cc(CNCc2cnc3ccccn23)c(-c2ccc(Oc3ccccc3)cc2)n1 | -28 | 1 | 17 | -8 | 22 | 1
CC(C)Cn1c(C(C)C)nc([N+](=O)[O-])c1Sc1ccc(Cl)cn1 | -7 | 1 | -3 | -10 | 41 | 1.1
COc1cnc(-c2ccccc2)[nH]c1=O | 22 | 1.1 | 9 | -8 | -2 | 1.1
Cc1ccc(S(=O)(=O)Nc2ccc(O)c3ncccc23)cc1 | -19 | 0.6 | -17 | -14 | 99* | 0.7
Cc1cc(Cl)c(OCCN2C(=O)NC(C)(C)C2=O)c(Br)c1 | -15 | 1.1 | -3 | 2 | 63* | 1
S=C(NCCCc1ccccc1)Nc1ccccc1Cl | 43 | 1 | 68* | -13 | 17 | 1
OCCCn1c(-c2ccccc2)csc1=Nc1ccccc1 | -5 | 1.1 | 12 | -30 | 13 | 1.1
O=C(CN1CCOCC1)Nc1nc(-c2ccc3c(c2)CCN3S(=O)(=O)c2ccccc2)cs1 | -67 | 0.8 | -2 | 2 | 68* | 0.9
CCOc1ccc(-n2c(-c3ccccc3)c[n+]3c2CCC3)cc1 | 22 | 1 | -6 | -7 | 94* | 1.1
COc1ccc(-c2ccc(C3C(C#N)=C(N)Oc4n[nH]c(C)c43)o2)cc1 (centres undefined) | -5 | 0.9 | 1 | -11 | 71* | 0.9
N#Cc1cccnc1N1CCN(C(=O)c2ccco2)CC1 | -92 | / | / | 17 | / | /
Cc1ccc(Cl)cc1NC1=C/C(=N\S(=O)(=O)c2cccs2)c2ccccc2C1=O | -68 | 0.7 | 96* | 0 | 100* | 0.8
O=C(c1ccccc1)c1nnc(-c2ccncc2)o1 | 10 | 1 | 72* | -3 | -5 | 1.2
CC(=O)c1cc2c(cc1NS(=O)(=O)c1ccc3c(c1)OCCO3)OCO2 | 37 | 0.9 | 2 | -4 | 2 | 1
Cc1ccc(S(=O)(=O)N(Cc2cc3cccc(C)c3[nH]c2=O)c2ccccc2)cc1 | 10 | 0.9 | 8 | / | -2 | 0.9
Nn1c(N2CCCCC2)nc2ccccc21 | 13 | 1 | 7 | 16 | 1 | 1
CC(C)(C)N=C1NN=C(c2ccc(Cl)cc2)CS1 | 2 | / | / | 14 | / | /
CCCCOc1ccc(NC(=O)CCSc2nccn2C)cc1 | 21 | 0.9 | 0 | 8 | 3 | 1
CC1=CC(C)(C)N2C(=O)C3(C(C#N)=C(N)Oc4cc(O)ccc43)c3c(C)c(C)cc1c32 (centres undefined) | -3 | 0.9 | 7 | 0 | 54* | 0.9
CC1CCc2c(C(=O)Oc3cccc(-n4cnnn4)c3)csc2C1 (centres undefined) | 41 | 0.8 | 61* | 8 | 7 | 0.8
